Assay outcomes deposited in PubChem by SRMLSC.
Lung fibro prol – antiproliferative effect on LL 47 fibroblasts – human, LL 47 cells, CellTiter-Glo luminescence, primary screen; AID 719, 2007; 85,000 tested, 1.1% active; viability, % at 10 µM; LL 47 human lung fibroblast viability, ATP luminescence; hits give low values;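 active means viability at or below 50% in the single dose screen; inactive means viability above 50%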;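 further: compound exposure lasted 72 h before the ATP readout; 100% = median luminescence of untreated cell-only wells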
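Material: human LL 47 lung fibroblast cells; quantity: 1,150 cells/well; medium: IMEM plus 15% FBS; doses: 0.1% DMSO in all compound wells; timing: overnight attachment after seeding, then 72 h compound exposure at 37 °C; detection: CellTiter-Glo luminescence; measure: % viability of median cell-only signal; controls: cell-only wells, no compound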
H69AR growth 86K – proliferation blockers of H69AR lung cancer cells, primary screen, cell-based, human, 86K library | H69AR lung tumor viability, ATP luminescence, 72 h; hits give low values | viability, % at 10 µM | 85,000 tested, 6% active;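 active means viability at or below 40%; inactive means viability above 40%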;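 further: multidrug resistant small cell line overexpressing MRP-1 efflux transporter; 100% = mean luminescence of untreated control wells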
HUVEC prolif 384 – inhibitors of HUVEC proliferation, primary screen, cell-based, 384-well | CellTiter-Glo luminescence, 72 h; hits give low values | viability, % at 10 µM (by protocol) | 86,000 tested, 1.1% active | AID 648, 2007;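 active means viability at or below 30%; inactive means viability above 30%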;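 further: 100% = median luminescence of DMSO-only cell control wells on each plate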
PTEN del growth – growth suppression of PTEN-null HCT116, primary screen, cell-based, CellTiter-Glo | 140,000 tested, 1.2% active | HCT116 PTEN-null viability, 60 h; hits give low values | viability, % at 10 µM | AID 827, 2007;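 active means viability at or below a set limit, 4 SD under the median of all tested compounds, cut at about 3.7% in these data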;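 further: PTEN knockout HCT116 line with beta catenin targeted HCT116 as companion control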
HCT116 bCat-KO – primary screen for growth suppressors in beta-catenin knockout HCT116 cells (colon tumor, human); HCT116 beta-catenin knockout viability, CellTiter-Glo, 60 h; hits give low values; viability, % at 10 µM; 140,000 tested, 1.5% active; AID 818, 2007;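 active means viability at or under a set limit, the compound median less 4 SD, cut at about 6% in these data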;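 further: 0% = Hyamine 1622 control at 20 µM and 100% = untreated cell control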
Active calls of the source: *; . = no result shown. Only a selection was taken, and hits are over-represented in it overall.

SMILES	Lung fibro prol	H69AR growth 86K	HUVEC prolif 384	PTEN del growth	HCT116 bCat-KO
CCCN(CCC)C(=O)CCSCCC(=O)N(CCC)CCC	.	.	.	92	95
Cc1ccc(OC(=O)c2sc(Cl)nc2C)cc1C	.	.	.	12	12
Cc1ccc(C23CC4CC(CC(CC(=O)N5CCOCC5)(C4)C2)C3)cc1	97	78	121	75	74
CCCc1nc2oc3c(N4CCNCC4)ncnc3c2c2c1CCCC2	84	7.0*	67	.	.
COc1ccc(COCC(O)CN2CC(C)OC(C)C2)cc1OC (centres undefined)	103	93	94	105	92
Cc1ccc(N2CC(C(=O)Nc3ccccc3C(=O)NC3CCCCC3)CC2=O)cc1C (centres undefined)	104	80	79	.	.
COc1cc(OC)cc(-c2nnc(Nc3nc4c(F)cccc4s3)o2)c1	72	44	67	66	55
COC(=O)c1nc(NC(C)=O)n[nH]1	105	93	103	99	99
Cc1ccc(S(=O)(=O)c2c(N)n(CCCO)c3nc4ccccc4nc23)cc1	96	83	87	81	87
CCc1ccc2nc3nc(C)cc(C)c3c(N)c2c1	.	.	.	3.2*	4.0*
CCc1c(C)nc(N)n2c(SCC(=O)Nc3ccccc3)nnc12	98	88	98	98	111
O=C(CS(=O)c1ccc(C(F)(F)F)cc1[N+](=O)[O-])Oc1ccccc1 (centres undefined)	44*	3.1*	25*	84	90
CCOC(=O)c1c(NC(=S)NC(=O)c2ccc(Cn3cc(Cl)cn3)o2)sc2c1CCCCC2	.	.	.	6	2.4*
CCOC(=O)C1=C(CC)Nc2ccccc2N=C1NC(=O)Nc1ccc(Cl)c(Cl)c1	.	.	.	2.6*	2.6*
Cc1cccc2cc(C(c3nnnn3Cc3ccccc3)N3CCCc4ccccc43)c(=O)[nH]c12 (centres undefined)	.	.	.	2.7*	1.8*
COc1ccc(-c2nc(NC(=O)c3n[nH]c(=O)c4ccccc34)sc2C)cc1	.	.	.	76	74
O=C(CN1CCC(NC(=O)c2ccccc2F)CC1)NCc1ccc(F)cc1	102	3.2*	89	87	91
CCN1CCCC1CNCc1cccc(OC)c1OCc1ccc(F)cc1 (centres undefined)	.	.	.	90	76
CCn1c2ccccc2c2cc(Nc3cc(C)nc4ncnn34)ccc21	45*	31*	30*	10	15
CCCCSc1nc2c(cnn2-c2ccc(Cl)cc2)c(=O)[nH]1	88	51	87	78	97
CCc1nc(Sc2nc(C)cc(C)n2)c2oc3ccccc3c2n1	79	5.3*	102	65	72
Cc1ccc(C(=O)CSc2nc(-c3ccccc3)ccc2C#N)cc1	.	.	.	76	80
CC(C)(C)c1ccc(/C=N/OCC(=O)NCc2ccc(F)cc2)cc1	.	.	.	55	69
N/C(COc1cccc(Cl)c1)=N\NS(=O)(=O)c1ccccc1	.	.	.	107	92
CC(=O)Nc1cccc(Oc2cc(C#N)c(C#N)cc2N2CCCCCC2)c1	90	32*	70	76	69
SMILES	Lung fibro prol	H69AR growth 86K	HUVEC prolif 384	PTEN del growth	HCT116 bCat-KO
COc1ccc2[nH]c(=O)c(CN(C)C(=O)c3ccncc3)cc2c1	97	94	89	106	108
COc1cc2c(cc1NC(=O)c1cc(-c3ccccn3)nc3ccccc13)oc1ccccc12	.	.	.	5	6.1*
O=C(CNS(=O)(=O)c1ccc2ccccc2c1)OCc1nnc(-c2ccccc2)o1	.	.	.	97	86
c1ccc(-c2c(-c3ccccc3)n(Cc3ccco3)c3ncnc(NCCCn4ccnc4)c23)cc1	86	9.1*	44	54	59
Cc1c(Cl)cccc1NC(=O)CCC(=O)N/N=C/c1ccc[nH]1	.	.	.	95	102
CCc1nc(SCC(=O)NCc2ccccc2)c2c(=O)n(C)c(=O)n(C)c2n1	94	27*	87	84	95
Cn1cc(C(=O)c2ccc(Cl)cc2Cl)cc1C(=O)O	.	.	.	101	101
O=C(CCCn1c(=O)c2sccc2n(Cc2ccc(F)cc2)c1=O)NCc1ccco1	96	22*	69	58	61
Cc1cccc(-c2nc(CN3CCCC(C(=O)NC4CCCCCC4)C3)c(C)o2)c1 (centres undefined)	94	40*	35	59	58
CCOc1ccccc1NC(=O)CN(c1ccc(OC)cc1)S(=O)(=O)c1c(C)noc1C	47*	88	47	13	18
CCOc1ccccc1C(=O)N(Cc1ccccc1)Cc1cc2cc3c(cc2[nH]c1=O)OCCO3	26*	9.0*	19*	.	.
CN(C(=O)CSc1nc(N)c2c3c(sc2n1)CSC(C)(C)C3)c1ccccc1	.	.	.	112	102
N#Cc1ccc(-c2ccco2)nc1SCC(=O)c1ccc(Cl)cc1	93	6.2*	38	69	68
COc1cc2nc(C3CC3)n(NC(=O)c3ccc(F)cc3)c(=O)c2cc1OC	94	79	110	106	93
COc1cccc(C2C3=C(CC(C)(C)CC3=O)Nc3cc4c(cc32)OCO4)c1 (centres undefined)	94	32*	78	94	94
COc1cc(C(=O)Nc2ccccc2-c2nnn(CC(N)=O)n2)cc(OC)c1OC	.	.	.	108	104
O=C(CSc1nc(-c2ccccc2)c(-c2ccccc2)[nH]1)NCCN1C(=O)CSC1=O	55	21*	31	12	10
O=C/C(=C\Nc1ccc(Cl)cn1)c1nc2ccccc2o1	105	93	80	87	90
Cc1ccccc1N1C(=O)CC(Sc2nnc(-c3ccccc3)o2)C1=O (centres undefined)	46*	1.8*	85	97	84
CCOc1cccc(-c2nnc3sc(-c4cccs4)nn23)c1	92	33*	92	105	104
COc1ccc(CCN2C(=O)c3[nH]nc(-c4ccccc4O)c3C2c2ccccc2)cc1OC (centres undefined)	90	39*	78	27	24
C[C@@H]1CC[C@H]2C(=O)N3[C@@H](CC[C@@H](C)[C@@H]3c3ccc(Br)cc3)C(=O)N2[C@H]1c1ccc(Br)cc1	.	.	.	47	60
Cc1[nH]nc(SCC(=O)N2CCC(C)CC2)c1[N+](=O)[O-]	95	90	69	92	95
CCCCNc1ncnc2c1cnn2-c1ccc(C)cc1C	92	37*	97	98	88
[O-][n+]1onc2c3ccnnc3ccc21	92	38*	104	93	91
COc1ccccc1-n1cnc2cc(NC(=O)c3ccco3)ccc21	89	22*	73	32	37
